Assay results: ChEMBL document CHEMBL3243986, “Synthesis and analgetic activity of some 5-aryl-2azabicyclo[3.2.1]octanes” (J Med Chem, 1978)
Calls of active or inactive are those of the source.

Experiments:
[1] = tested on: Mus musculus; test: Analgesic activity in sc dosed CD-1 mouse assessed as inhibition of phenylquinone-induced writhing administered 15 to 90 mins prior challenge measured 5 mins post challenge; assay type: functional; conditions: CD-1, sc
In short: (§1)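 Male CD-1 mice, 18–24 g, five per group, dosed 15, 30, 60 or 90 min before phenyl-p-benzoquinone (0.125% in 5% aqueous ethanol); vehicle controls. Writhes were counted over 10 min, starting 5 min after challenge. For dose–response, ten mice per dose were tested at the peak time, with four doses plus control, randomized. Result given as % inhibition of writhes; ED50 by computer linear regression.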

[2] = tested on: Mus musculus; test: Analgesic activity in sc dosed CD-1 mouse assessed as delay in response to noxious heat stimuli measured after 15 to 60 mins post dosing by D'Amour-Smith tail-flick method; assay type: functional; conditions: CD-1, Tail
In short: (§2)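 Male CD-1 mice, ten per group, held in a plexiglass restrainer; an intense light beam served as the noxious heat stimulus, and tail-flick latency was recorded automatically. Two baseline readings were taken, unstable animals were excluded, and a cutoff was set. Dosing was sc, with vehicle at 10 mL/kg. Tests ran at 15, 30, 45 and 60 min, then at the peak time for at least three doses. Response past cutoff counted as analgesia; ED50 by linear regression.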

[3] = tested on: Mus musculus; test: Inhibition of morphine-induced mania in CD-1 mouse assessed as inhibition of stereotypic activity at 10 mg/kg, sc measured after 15 to 30 mins; assay type: functional; conditions: for inhibition in vivo at 10 mg/kg: CD-1, sc, route subcutaneous
In short: (§3)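 Male mice, 18–30 g, two pairs per group, dosed randomly. Controls received morphine sulfate 25 mg/kg sc; test groups received morphine plus compound. Animals were watched for 15–30 min for stereotyped increase in motor activity, and blocking of this behaviour was scored positive. For dose range, ED50 by linear regression.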

[4] = tested on: Mus musculus; test: Analgesic activity in po dosed CD-1 mouse assessed as inhibition of phenylquinone-induced writhing administered 15 to 90 mins prior challenge measured 5 mins post challenge; assay type: functional; conditions: CD-1, po; in short: as §1
[5] = tested on: Mus musculus; test: Inhibition of morphine-induced mania in sc dosed CD-1 mouse assessed as inhibition of stereotypic activity measured after 15 to 30 mins; assay type: functional; in short: as §3
[6] = tested on: Mus musculus; test: Toxicity in sc dosed CD-1 mouse assessed as physical dependence liability by infusion test; assay type: organism-based; conditions: in vivo
[7] = tested on: Mus musculus; test: Analgesic activity in CD-1 mouse assessed as delay in response to noxious heat stimuli at 2 mg/kg, sc measured after 15 to 60 mins post dosing by D'Amour-Smith tail-flick method relative to control; assay type: functional; conditions: route subcutaneous; in short: as §2
[8] = tested on: Mus musculus; test: Analgesic activity in CD-1 mouse assessed as delay in response to noxious heat stimuli at 25 mg/kg, sc measured after 15 to 60 mins post dosing by D'Amour-Smith tail-flick method relative to control; assay type: functional; conditions: route subcutaneous; in short: as §2
[9] = tested on: Mus musculus; test: Analgesic activity in CD-1 mouse assessed as inhibition of phenylquinone-induced writhing at 10 mg/kg, sc administered 15 to 90 mins prior challenge measured 5 mins post challenge; assay type: functional; conditions: CD-1, sc, route subcutaneous; in short: as §1
[10] = tested on: Mus musculus; test: Toxicity in sc dosed CD-1 mouse assessed as overt effects; assay type: organism-based; conditions: in vivo
[11] = tested on: Mus musculus; test: Analgesic activity in po dosed CD-1 mouse assessed as delay in response to noxious heat stimuli measured after 15 to 60 mins post dosing by D'Amour-Smith tail-flick method; assay type: functional; conditions: CD-1, Tail

Row | Compound | ED50 [1] | ED50 [2] | ED50 ([5]; CD-1, sc) | Activity [8] | also measured
1 | Br.Oc1cccc(C23CCC(C2)N(CCc2ccc(Cl)c(Cl)c2)CC3)c1 (racemic) | 0.75 mg/kg | 2.73 mg/kg | – | – | inhibition [3]: inactive
2 | Br.Oc1cccc(C23CCC(C2)N(CCc2cccc(Cl)c2)CC3)c1 (racemic) | 0.46 mg/kg | 5.46 mg/kg | – | – | inhibition in vivo at 10 mg/kg [3]: 20%
3 | Br.Oc1cccc(C23CCC(C2)N(CCc2ccc(Cl)cc2)CC3)c1 (racemic) | 0.42 mg/kg | 7.32 mg/kg | – | – | inhibition in vivo at 10 mg/kg [3]: 50%
4 | Br.Oc1cccc(C23CCC(C2)N(CCc2ccccc2)CC3)c1 (racemic) | 0.68 mg/kg | 6.45 mg/kg | 1.06 mg/kg | – | ED50 [4]: 60.9 mg/kg; Activity [6]: Non-toxic
5 | Br.O=C(CCCN1CCC2(c3cccc(O)c3)CCC1C2)c1ccc(F)cc1 (racemic) | 0.35 mg/kg | – | 2.01 mg/kg | – | Activity [7]: 40%
6 | Br.Oc1cccc(C23CCC(C2)N(Cc2ccco2)CC3)c1 (racemic) | 22.7 mg/kg | 10 mg/kg | 3.7 mg/kg | – | –
7 | Br.CC(C)=CCN1CCC2(c3cccc(O)c3)CCC1C2 (racemic) | 25 mg/kg | – | – | 20% | inhibition [3]: inactive
8 | Br.Oc1cccc(C23CCC(C2)N(CC2CC2)CC3)c1 (racemic) | 5.44 mg/kg | – | – | 30% | inhibition in vivo at 10 mg/kg [3]: 20%
9 | Br.CCCCCN1CCC2(c3cccc(O)c3)CCC1C2 (racemic) | 8.34 mg/kg | – | 4.31 mg/kg | 20% | –
10 | Br.CCCCN1CCC2(c3cccc(O)c3)CCC1C2 (racemic) | 8.66 mg/kg | – | – | 30% | inhibition in vivo at 10 mg/kg [3]: 40%
11 | Br.CCCN1CCC2(c3cccc(O)c3)CCC1C2 (racemic) | 8.79 mg/kg | – | – | 20% | inhibition [3]: inactive
12 | Br.CCN1CCC2(c3cccc(O)c3)CCC1C2 (racemic) | – | – | – | 30% | inhibition in vivo at 10 mg/kg [9]: 41%; inhibition [3]: inactive
13 | Br.CN1CCC2(c3cccc(O)c3)CCC1C2 (racemic) | 10 mg/kg | – | – | 40% | –
14 | Br.COc1cccc(C23CCC(C2)N(CCc2ccccc2)CC3)c1 (racemic) | 5.99 mg/kg | 13 mg/kg | – | – | ED50 [5]: Active
15 | Br.COc1cccc(C23CCC(C2)N(CCCC(=O)c2ccc(F)cc2)CC3)c1 (racemic) | 0.85 mg/kg | – | 3.7 mg/kg | – | Activity [7]: 10%
16 | Br.CCCCCN1CCC2(c3cccc(OC)c3)CCC1C2 (racemic) | 5.77 mg/kg | – | – | 40% | inhibition [3]: inactive
17 | Br.CCCCN1CCC2(c3cccc(OC)c3)CCC1C2 (racemic) | 4.87 mg/kg | 9.71 mg/kg | – | – | inhibition [3]: inactive
18 | Br.CCCN1CCC2(c3cccc(OC)c3)CCC1C2 (racemic) | 7.4 mg/kg | – | 8.3 mg/kg | 40% | –
19 | Br.CCN1CCC2(c3cccc(OC)c3)CCC1C2 (racemic) | 11.9 mg/kg | 17.7 mg/kg | – | – | inhibition in vivo at 10 mg/kg [3]: 10%
20 | Br.COc1cccc(C23CCC(C2)N(C)CC3)c1 (racemic) | 6.96 mg/kg | – | 50 mg/kg | 10% | –
21 | Br.Cc1ccc(CCN2CCC3(c4cccc(O)c4)CCC2C3)cc1 (racemic) | 0.58 mg/kg | 8.54 mg/kg | ≤ 10 mg/kg | – | –
22 | Br.Oc1ccc(CCN2CCC3(c4cccc(O)c4)CCC2C3)cc1 (racemic) | 2.08 mg/kg | 25 mg/kg | – | – | inhibition in vivo at 10 mg/kg [3]: 20%; Activity [10]: Toxic
23 | Br.Oc1cccc(C23CCC(C2)N(CCc2cccs2)CC3)c1 (racemic) | 0.72 mg/kg | 11 mg/kg | 10 mg/kg | – | –
24 | Br.CC(=O)Oc1cccc(C23CCC(C2)N(C)CC3)c1 (racemic) | 14.1 mg/kg | – | 16 mg/kg | 14% | –
25 | Br.CC(=O)Oc1cccc(C23CCC(C2)N(CCc2ccccc2)CC3)c1 (racemic) | 1 mg/kg | 2.82 mg/kg | – | – | ED50 [4]: 15.2 mg/kg; ED50 [11]: 35 mg/kg; inhibition [3]: inactive
26 | Br.CC(=O)Oc1cccc(C23CCC(C2)N(CCc2cccs2)CC3)c1 (racemic) | 0.95 mg/kg | ≤ 3.8 mg/kg | – | – | ED50 [4]: 64 mg/kg
27 | CC(C)=CCN1CC[C@]2(C)c3cc(O)ccc3C[C@H]1[C@H]2C [(+)-PENTAZOCINE] | 2.4 mg/kg | 14.6 mg/kg | 13.8 mg/kg | – | –
28 | CN1CC[C@]23c4c5ccc(O)c4O[C@H]2[C@@H](O)C=C[C@H]3[C@H]1C5 [MORPHINE] | 0.68 mg/kg | – | – | – | –
29 | C=CCN1CC[C@]23c4c5ccc(O)c4O[C@H]2[C@@H](O)C=C[C@H]3[C@H]1C5 [NALORPHINE] | – | – | 0.43 mg/kg | – | –
